{
  "source": "ChEMBL document CHEMBL1132386",
  "about": "“Mixture-based synthetic combinatorial libraries” (J Med Chem, 1999)",
  "key": {"[1]": {"biological_target": "Kappa-type opioid receptor (Cavia porcellus) (UniProt P41144)", "sequence (P41144 whole entry, looked up)": "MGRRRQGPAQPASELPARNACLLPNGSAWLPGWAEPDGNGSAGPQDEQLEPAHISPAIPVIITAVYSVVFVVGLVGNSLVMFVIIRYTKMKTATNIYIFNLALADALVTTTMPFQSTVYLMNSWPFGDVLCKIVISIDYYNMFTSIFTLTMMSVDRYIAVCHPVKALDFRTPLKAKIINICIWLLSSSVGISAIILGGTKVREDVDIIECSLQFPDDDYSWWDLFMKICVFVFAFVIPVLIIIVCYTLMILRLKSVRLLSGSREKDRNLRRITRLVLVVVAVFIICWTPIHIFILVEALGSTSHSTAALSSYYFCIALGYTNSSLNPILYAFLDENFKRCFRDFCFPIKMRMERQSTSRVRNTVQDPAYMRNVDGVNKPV", "assay": "Inhibitory activity for kappa opioid receptor"}, "[2]": {"biological_target": "Sigma non-opioid intracellular receptor 1 (Homo sapiens, UniProt Q99720)", "sequence (Q99720 whole entry)": "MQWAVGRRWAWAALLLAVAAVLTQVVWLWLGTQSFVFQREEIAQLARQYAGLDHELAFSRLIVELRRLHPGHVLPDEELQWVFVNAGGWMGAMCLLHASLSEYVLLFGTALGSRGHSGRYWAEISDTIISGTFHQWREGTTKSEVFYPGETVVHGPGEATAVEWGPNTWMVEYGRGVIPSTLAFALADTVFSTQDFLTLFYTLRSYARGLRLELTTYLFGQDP", "assay": "Inhibitory activity towards Sigma opioid receptor type 1"}, "[3]": {"biological_target": "GABA-A receptor; anion channel", "assay": "Inhibition of binding to GABA-A Benzodiazepine receptor", "assay_type": "protein-complex assay"}, "[4]": {"biological_target": "T1, Adenosine deaminase (Homo sapiens) (UniProt P00813)", "T1 sequence (whole entry)": "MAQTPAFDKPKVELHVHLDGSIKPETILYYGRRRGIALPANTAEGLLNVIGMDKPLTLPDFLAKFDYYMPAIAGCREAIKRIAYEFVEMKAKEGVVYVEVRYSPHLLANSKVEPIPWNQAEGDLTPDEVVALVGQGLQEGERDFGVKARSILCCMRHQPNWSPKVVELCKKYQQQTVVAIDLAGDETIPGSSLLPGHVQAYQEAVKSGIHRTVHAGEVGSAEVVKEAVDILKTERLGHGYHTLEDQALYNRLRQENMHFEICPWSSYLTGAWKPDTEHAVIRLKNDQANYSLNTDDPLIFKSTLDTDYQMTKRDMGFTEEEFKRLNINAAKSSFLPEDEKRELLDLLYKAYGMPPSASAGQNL"}, "[5]": {"assay": "Enzyme inhibitory activity towards Matrix metalloproteases"}, "Acetylcholinesterase": {"biological_target": "Acetylcholinesterase (Homo sapiens, UniProt P22303)", "sequence (P22303 whole entry)": "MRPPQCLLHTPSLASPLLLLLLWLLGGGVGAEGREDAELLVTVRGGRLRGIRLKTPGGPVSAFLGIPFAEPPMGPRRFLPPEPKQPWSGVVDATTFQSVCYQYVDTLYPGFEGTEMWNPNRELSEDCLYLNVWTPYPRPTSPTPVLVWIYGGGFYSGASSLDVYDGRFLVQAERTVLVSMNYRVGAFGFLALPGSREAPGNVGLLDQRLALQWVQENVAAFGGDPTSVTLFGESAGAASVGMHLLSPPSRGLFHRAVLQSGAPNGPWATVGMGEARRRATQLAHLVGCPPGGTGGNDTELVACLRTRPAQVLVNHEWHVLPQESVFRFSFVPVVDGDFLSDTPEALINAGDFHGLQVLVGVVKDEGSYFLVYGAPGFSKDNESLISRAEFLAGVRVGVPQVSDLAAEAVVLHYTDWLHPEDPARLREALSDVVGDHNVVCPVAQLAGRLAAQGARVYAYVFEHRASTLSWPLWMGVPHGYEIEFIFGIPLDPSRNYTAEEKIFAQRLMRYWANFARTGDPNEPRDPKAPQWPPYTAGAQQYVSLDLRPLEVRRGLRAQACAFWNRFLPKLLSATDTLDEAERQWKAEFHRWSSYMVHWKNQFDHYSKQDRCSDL", "assay": "Enzyme inhibitory activity towards Acetylcholinesterase"}, "Mu-type opioid receptor": {"biological_target": "Mu-type opioid receptor (Homo sapiens, UniProt P35372)", "sequence (P35372 whole entry)": "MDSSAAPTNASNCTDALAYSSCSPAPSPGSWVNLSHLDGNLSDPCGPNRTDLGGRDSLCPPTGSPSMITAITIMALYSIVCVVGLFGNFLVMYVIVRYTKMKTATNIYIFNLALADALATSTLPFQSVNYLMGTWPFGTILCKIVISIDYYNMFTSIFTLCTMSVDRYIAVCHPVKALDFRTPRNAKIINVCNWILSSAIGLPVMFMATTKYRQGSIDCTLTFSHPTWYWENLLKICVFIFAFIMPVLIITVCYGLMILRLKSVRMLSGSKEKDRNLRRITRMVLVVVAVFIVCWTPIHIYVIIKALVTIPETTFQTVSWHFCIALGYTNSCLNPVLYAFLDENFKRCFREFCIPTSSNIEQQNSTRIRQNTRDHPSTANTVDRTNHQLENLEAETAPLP", "assay": "Antagonistic activity towards Opioid receptor mu 1", "assay_type": "functional"}, "[6]": {"biological_target": "Kappa-type opioid receptor (Cavia porcellus, UniProt P41144)", "sequence (P41144 whole entry)": "as the sequence (P41144 whole entry, looked up) above", "assay": "Inhibition of Opioid receptor kappa 1 binding", "procedure,_shortened": "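Kappa opioid radioreceptor binding in guinea pig brain homogenate with 3 nM [3H]U69,593 as radioligand, incubated 2.5 h at 25°C. Library mixtures were screened at 4 μg/mL. Data were normalized to percent inhibition using background and total binding.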"}},
  "note": "pIC50, pKi: −log10 of the molar value.",
  "data": [
    {"smiles": "CC(C)C[C@@H]1CN2C(=NC[C@H]2C2CCCCC2)N1C(C)C12CC3CC(CC(C3)C1)C2", "note": "(stereo partly drawn)", "values": [
      {"measurement": "pIC50", "setting": "[1]", "result": 5.76}
    ]},
    {"smiles": "c1cc2c(cn1)CCCC2", "note": "[5,6,7,8-TETRAHYDROISOQUINOLINE]", "values": [
      {"measurement": "pIC50", "setting": "[2]", "result": 7.25}
    ]},
    {"smiles": "CC(C)C[C@@H]1CN2C(=NC[C@@H]2C)N1C(C)C12CC3CC(CC(C3)C1)C2", "note": "(stereo partly drawn)", "values": [
      {"measurement": "pIC50", "setting": "[1]", "result": 5.44}
    ]},
    {"smiles": "CC(C)C[C@@H]1CN2C(=NC[C@@H]2C2CCCCC2)N1C(C)C12CC3CC(CC(C3)C1)C2", "note": "(stereo partly drawn)", "values": [
      {"measurement": "pIC50", "setting": "[1]", "result": 5.92}
    ]},
    {"smiles": "O=c1cc(-c2ccccc2)oc2ccccc12", "note": "[FLAVONE]", "values": [
      {"measurement": "pKi", "setting": "[3]", "result": 7.77}
    ]},
    {"smiles": "CC(N1C2=NC[C@@H](C3CCCCC3)N2C[C@@H]1C1CCCCC1)C12CC3CC(CC(C3)C1)C2", "note": "(stereo partly drawn)", "values": [
      {"measurement": "pIC50", "setting": "[1]", "result": "< 5.00"}
    ]},
    {"smiles": "O=C1CNC(=O)N1", "note": "[HYDANTOIN]", "values": [
      {"measurement": "pIC50", "setting": "[2]", "result": 7.21}
    ]},
    {"smiles": "CC(N1C2=NC[C@H](C)N2C[C@@H]1C1CCCCC1)C12CC3CC(CC(C3)C1)C2", "note": "(stereo partly drawn)", "values": [
      {"measurement": "pIC50", "setting": "[1]", "result": 5.71}
    ]},
    {"smiles": "CC1CCC(CN2C3=NC[C@H](C)N3C[C@@H]2C2CCCCC2)CC1", "note": "(stereo partly drawn)", "values": [
      {"measurement": "pIC50", "setting": "[1]", "result": 5.30}
    ]},
    {"smiles": "CC(C)C[C@@H]1CN2C(=NC[C@H]2C2CCCCC2)N1CC1CCC(C)CC1", "note": "(stereo partly drawn)", "values": [
      {"measurement": "pIC50", "setting": "[1]", "result": 6.13}
    ]},
    {"smiles": "CC(N1C2=NC[C@H](C3CCCCC3)N2C[C@@H]1C1CCCCC1)C12CC3CC(CC(C3)C1)C2", "note": "(stereo partly drawn)", "values": [
      {"measurement": "pIC50", "setting": "[1]", "result": 5.83}
    ]},
    {"smiles": "Nc1ncnc2c1ncn2[C@@H]1O[C@H](CO)[C@@H](O)[C@H]1O", "values": [
      {"measurement": "Ka", "setting": "[4]", "result": "1e+08", "unit": "M⁻¹"}
    ]},
    {"smiles": "CC(C)C[C@@H]1CN2C(=NC[C@@H]2C2CCCCC2)N1CCCC1CCCCC1", "values": [
      {"measurement": "pIC50", "setting": "[1]", "result": 5.43}
    ]},
    {"smiles": "O=C1CNC(=O)CN1", "note": "[DIKETOPIPERAZINE]", "values": [
      {"measurement": "pIC50", "setting": "[5]", "result": 4.52}
    ]},
    {"smiles": "NC(=O)O", "note": "[CARBAMIC ACID]", "values": [
      {"measurement": "pIC50", "setting": "Acetylcholinesterase", "result": 4.17}
    ]},
    {"smiles": "CC(C)C[C@@H]1CN2C(=NC[C@H]2C2CCCCC2)N1CCCC1CCCCC1", "values": [
      {"measurement": "pIC50", "setting": "[1]", "result": 5.75}
    ]},
    {"smiles": "CCCCCC(C)N", "note": "(stereo not drawn) [TUAMINOHEPTANE]", "values": [
      {"measurement": "pIC50", "setting": "Mu-type opioid receptor", "result": 7.85}
    ]},
    {"smiles": "C1CCC([C@H]2CN3C(=NC[C@@H]3C3CCCCC3)N2CCC2CC3CCC2C3)CC1", "note": "(stereo partly drawn)", "values": [
      {"measurement": "pIC50", "setting": "[1]", "result": 6.25}
    ]},
    {"smiles": "CC(C)C[C@@H]1CN2C(=NC[C@@H]2C)N1CCCC1CCCCC1", "values": [
      {"measurement": "pIC50", "setting": "[1]", "result": 5.26}
    ]},
    {"smiles": "C1CCC([C@H]2CN3C(=NC[C@H]3C3CCCCC3)N2CCC2CC3CCC2C3)CC1", "note": "(stereo partly drawn)", "values": [
      {"measurement": "pIC50", "setting": "[1]", "result": 6.28}
    ]},
    {"smiles": "CC(C)C[C@@H]1CN2C(=NC[C@@H]2C)N1CCC1CC2CCC1C2", "note": "(stereo partly drawn)", "values": [
      {"measurement": "pIC50", "setting": "[1]", "result": 5.64}
    ]},
    {"smiles": "CC(C)C[C@@H]1CN2C(=NC[C@@H]2C2CCCCC2)N1CC1CCC(C)CC1", "note": "(stereo partly drawn)", "values": [
      {"measurement": "pIC50", "setting": "[6]", "result": 5.43},
      {"measurement": "pIC50", "setting": "[1]", "result": 6.00}
    ]}
  ]
}
